The text below walks through data of the EternaBench riboswitch data.

The test system of this series is MS2 coat protein. The series can be described thus: apparent Kd, MS2 coat protein; higher = weaker binding; RNA-MaP array; FMN 200 µM where present. A digest of the protocol: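 The titrant was SNAP-549-labelled MS2 coat protein, run from 0.7 or 1.5 nM in doubling steps to 3 µM. It was applied to designs transcribed by stalled E. coli RNA polymerase on Illumina sequencing-chip clusters, without ligand first and then with constant ligand, in 100 mM Tris-HCl pH 7.5, 80 mM KCl, 4 mM MgCl2, BSA, DTT, yeast tRNA and Tween-20. The apparent Kd is the median of filtered per-cluster binding-curve fits, with green signal normalised to red-channel RNA signal and control-cluster median Fmax.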

Where [1] appears, read: designed as: OFF switch for flavin mononucleotide, no ligand.
Where [2] appears, read: ligand present: flavin mononucleotide, designed as: OFF switch for flavin mononucleotide.
[3] abbreviates: designed as: ON switch for flavin mononucleotide, no ligand.
Where [4] appears, read: ligand present: flavin mononucleotide, designed as: ON switch for flavin mononucleotide.

As for “AGUAGAUCAGGAUAUACAUAAAUGAUAAUUAUGUAACUUCUACAUGAGGAUCACCCAUGUAGAAGGGAUCUACA”, the apparent Kd (commonly the concentration giving half-maximal binding under the conditions of the assay) amounted to 12.6 nM under setting [1] and 13.1 nM under setting [2].

Turning to “GCGUAUGAGCAGGAUAUCCGACGGGAAUCCAAAGGAGAAGGGCUCACAUGAGGAUCACCCAUGUGGUCCUAAAC”, the “apparent Kd” value turned out to be 20.2 nM under setting [1] and 101 nM under setting [2].

Turning to “UCAUUGGUUGUGAGGAUAUCGGUGUGAUGGAUUGUCGAGAAGGCACAUGAGGAUCACCCAUGUUUGUUUGGGCU”, the “apparent Kd” value is, setting by setting: under setting [1], 577 nM; under setting [2], 449 nM.

For “GAAUGUUGGCUAGGAUAUGCAUUUUGAGAGGUAGCAGAAGGAGCGCACAUGAGGAUCACCCAUGUUAGCAUUGGGCGUCUCUCA”, the “apparent Kd” value is 5.76 nM under setting [1] and 16.3 nM under setting [2].

For the sequence “AGCCUGAGUCGAGGAUAUUAUGGAUCCUUUAAUACAUGAGGAUCACCCAUGUAAUUAAUUAUACAUGAGAAGGUGACUCAGGCA”, the “apparent Kd” value came out at 265 nM under setting [3] and 25.1 nM under setting [4].

In the case of “GUAGCAUACGGAGGAUAUUCAUUAAAACAUGAGGAUCACCCAUGUAAAUUGGGAGAAGGCCGUAUGCUACAAGAGCGAAAGCUC”, the “apparent Kd” value is 18.3 nM under setting [3] and 5.48 nM under setting [4].

As for “GGGUGGCGUAGAGGAUAUGUGUUACAUGAGGAUCACCCAUGUGCAUAUGAUGUUCGUGUGUGUGUAUAGAAGGCUACGUCGCUA”, the “apparent Kd” value runs as follows: under setting [3], 14.4 nM; under setting [4], 17.7 nM.

For “GCCAGGAUGUAAGGAUAUGCUGAGGAUAACUCAGCAGAAGGUACAUGAGGAUCACCCAUGUAAUCCAAUAAUAAAUAACCUGGC”, the “apparent Kd” value by setting is: under setting [1], 11.8 nM; under setting [2], 23.8 nM.

As for “CACCAGCGAGGAUAUACACGUGGUCUCCACUCCCGGUGGUAACAUGAGGAUCACCCAUGUAGAAGGCGCAACAU”, the “apparent Kd” value runs as follows: under setting [1], 42 nM; under setting [2], 220 nM.

On to “GUAAAGUGAGGAUAUGGUAAUUUAAUUAUUAAUUAAUUAAUCCAGAAGGCACAUGAGGAUCACCCAUGUAAAGG”, for which the “apparent Kd” value by setting is: under setting [1], 39.6 nM; under setting [2], 74.6 nM.

Consider “UCCUGGCGAGGAUAUACAAAGUUUUUUACGUUUUGUUACGAACAUGAGGAUCACCCAUGUAGAAGGUGCUACUG”, for which the “apparent Kd” value by setting is: under setting [1], 78 nM; under setting [2], 67.3 nM.

“UUAGCAUACCGAGGAUAUUCAUAUAAUAAAUAAACAUGAGGAUCACCCAUGUGGCGAAAGCCUAGGGAGAAGGCGGAAUGCUAC”: the “apparent Kd” value under setting [3] was determined as 206 nM and the “apparent Kd” value under setting [4] came to 26.5 nM.

On to “AUACUCAUGUAAGGAUAUGCAGCCGAAACGGCUGCAGAAGGUACUAUAAUACAUGAGGAUCACCCAUGUCAAAAUAAAAUAGUC”, for which the “apparent Kd” value under setting [3] was 63.5 nM and the “apparent Kd” value under setting [4] worked out at 22.9 nM.

Take “UGUUGUUCAGGAUAUGAUGUAUAAUACAUGAGGAUCACCCAUGUAGAUCCUGAAUUAACGUCAGAAGGGAAUGUUG”: the “apparent Kd” value under setting [1] came to 15.1 nM and the “apparent Kd” value under setting [2] was found to be 17 nM.

As for “GGAUAGGACAGAGGAUAUACGGCUAGGAGAUACUAGCUACUAUUCCUCACAUGAGGAUCACCCAUGUAGAAGGCUGUCCUAUCG”, the “apparent Kd” value reads like this: under setting [1], 17.6 nM; under setting [2], 140 nM.

Take “UUGAUUAUACAAGGAUAUCAAUUGUAUACAAGUCUUACAUGAGGAUCACCCAUGUUAAAUUUUUUUGAGAAGGUGUAUUGUCAG”: the “apparent Kd” value came to 40.2 nM under setting [3] and 24 nM under setting [4].

On to “GUCUGAUUGUAGAAGGUACUUAAUACUCAUGUAACAUGAGGAUCACCCAUGUAUCAACAAUAUUGUAAGGAUAUACAAAUCUCA”, for which, under setting [4], the “apparent Kd” value came out at 222 nM.

For “GAUAUGUUAGGAUAUCGGAAAACGGCCCACUGGCACGGAAGCGAGAAGGGACAUGAGGAUCACCCAUGUGAAAG”, the “apparent Kd” value by setting is: under setting [1], 48.1 nM; under setting [2], 31.4 nM.

As for “UUGAAUUGAAACAUGAGGAUCACCCAUGUGUCAUAGUUGACAUAGGAUAUGCUUAUACUUUUAAAGCAGAAGGAUGACGAUACU”, the “apparent Kd” value reads like this: under setting [3], 19.8 nM; under setting [4], 7.46 nM.

As for “CGCAAGUCAGGAUAUUCGACAGGUAAAUCAGUGGAUCAGUAGGAGAAGGGACAUGAGGAUCACCCAUGUAUGUA”, the “apparent Kd” value runs as follows: under setting [1], 49.7 nM; under setting [2], 29.6 nM.

For the sequence “AAAAAGCGAGGAUAUACGAGUCAAAGAAAAGACAAGGAGAAACAUGAGGAUCACCCAUGUAGAAGGCGCAAAAA”, the “apparent Kd” value runs as follows: under setting [1], 20.5 nM; under setting [2], 23.3 nM.

For “AUCAGCUCGUCAGGAUAUACGUCACUGCGUCAGCAGUGUGGUAAGAUCACAUGAGGAUCACCCAUGUAGAAGGGACGAGCUGGU”, the “apparent Kd” value was 14.4 nM under setting [1] and 239 nM under setting [2].

Take “UUAGAAAUGUUAGGAUAUUAAUAUUUUUUUAGUAUGAUCUACAUGAGGAUCACCCAUGUUAAUAUUAAGAAGGAACAUUUUAUU”: the “apparent Kd” value reads like this: under setting [1], 88.5 nM; under setting [2], 64 nM.

For the sequence “GUAGCUACUAUUAUACAUGAGGAUCACCCAUGUUACAUGUGUAAGGAUAUUGAAGUUAUUAUUAUCAAGAAGGUACUAUGCUAC”, the “apparent Kd” value worked out at 16.2 nM under setting [3] and 9.54 nM under setting [4].

Take “UCGGCGCGAGGAUAUGCGGCUGGUGCUUCGGGCCCUGGCGUACAUGAGGAUCACCCAUGUAGAAGGCGCGCCGC”: the “apparent Kd” value runs as follows: under setting [1], 11.7 nM; under setting [2], 14.7 nM.

Turning to “GACUUGUCAGGAUAUCUUACAUUUGCAUCGUAGUUACCAUUGGAGAAGGGACAUGAGGAUCACCCAUGUUUGGU”, the “apparent Kd” value by setting is: under setting [1], 35.2 nM; under setting [2], 34.9 nM.

As to “GAUAUUUUUUGAGGAUAUUCAUACACUGUAUACGGAGAAGGCAAACAAUCAUGAGGACAUGAGGAUCACCCAUGUUGUGACCAU”, the “apparent Kd” value by setting is: under setting [3], 19.5 nM; under setting [4], 13.5 nM.

As to “GAAAAACAUGAGGAUCACCCAUGUGAGAAUAUGGGAGGAUAUACGAGGACGAGAGUCAAGGUAGAAGGCCUAAAAG”, the “apparent Kd” value is, setting by setting: under setting [3], 96.3 nM; under setting [4], 15.2 nM.

Regarding “UGAGAUCAUGUAGGAUAUGCAUGGCGAAGCUACGCAGAAGGACAUGAGGAUCACCCAUGUUAUAGCUACCCAGUUCGGUGGCAA”, the “apparent Kd” value runs as follows: under setting [1], 44.4 nM; under setting [2], 86.7 nM.

For the sequence “GUUAUUUAUGUAGGAUAUGCGAGGCGAGCCUAAGCAGAAGGACAUGAGGAUCACCCAUGUAUUGCGGUCUGCGUUCAGAUCGCU”, the “apparent Kd” value was 32.4 nM under setting [1] and 150 nM under setting [2].

With “AUUAUUUCAUGAGGAUAUGGCACCUUAUUGGUGCCAGAAGGCAUGUCUAUUGACAUGAGGAUCACCCAUGUAUUAAAUUAUAUA”, the “apparent Kd” value came out at 621 nM under setting [3] and 45.3 nM under setting [4].

Regarding “GUUUUUUUUAGUUCAUACUAUUUGAUAGAAGGUGAAAUAUAGACAUGAGGAUCACCCAUGUAAUUCAAGGAUAUGUAGUUACUC”, the “apparent Kd” value amounted to 40.6 nM under setting [3] and 32.7 nM under setting [4].

With “GUGCUUAACUAGAAGGCCGUAUGCAAAGCAUACGGAGGAUAUGGGUUCCGGAAACGGACAUGAGGAUCACCCAUGUGGCACAAA”, the “apparent Kd” value by setting is: under setting [3], 111 nM; under setting [4], 12.7 nM.

“GGGAAGUGAGGAUAUGCUGCUCGUCACUUGCGUGAUGAGUAGCAGAAGGUACAUGAGGAUCACCCAUGUAAAAA”: the “apparent Kd” value reads like this: under setting [1], 29.6 nM; under setting [2], 19 nM.

As for “AGUUGGGUCACAGGAUAUGCGCCGGCAUGCGAAGCAGAAGGGUGACGAGGUUGGGAACAUGAGGAUCACCCAUGUAUCGCAUAA”, the “apparent Kd” value under setting [3] worked out at 319 nM and the “apparent Kd” value under setting [4] was 36.5 nM.

As for “UGUUGUAUUACAGGAUAUCUAUGAUUAUUAUUUAGAGAAGGGUAUUCACAUGAGGAUCACCCAUGUAUAUACGAGGAAGUUGUG”, the “apparent Kd” value turned out to be 40.7 nM under setting [3] and 48.7 nM under setting [4].

For “AAAAAGGCAGGAUAUACGAGUCAAAGAAAAGACAAAAAGGGACAUGAGGAUCACCCAUGUAGAAGGGCCAAAAA”, the “apparent Kd” value by setting is: under setting [1], 36.9 nM; under setting [2], 227 nM.

Turning to “AAGAAACAUGAGGAUCACCCAUGUGAGGAUAUGAAAAAGAAAAGAAAAGAAAGAAGAAUCAGAAGGCACAAAGG”, the “apparent Kd” value by setting is: under setting [1], 30.8 nM; under setting [2], 45.1 nM.

With “UAUUACCUAGGAUAUACAUGAGGAUCACCCAUGUCACGGGUCAACUUGUCCUAUGCGUGUAGAAGGAGGGACCC”, the “apparent Kd” value under setting [1] worked out at 19.8 nM and the “apparent Kd” value under setting [2] is 21.3 nM.

As to “UGGUACGAGGGAGGAUAUGGGAAGAUACAUGAGGAUCACCCAUGUUUAAGAAUGCCGAGAGGCAACUAGAAGGCCCUAGUACCU”, the “apparent Kd” value runs as follows: under setting [3], 583 nM; under setting [4], 21.9 nM.

Consider “UGUGCCUCGAGAGGAUAUAUACAUGAGGAUCACCCAUGUAACGAGGUGGAAACACCUCGAAAUGUAUAGAAGGCUCGAGGCACA”, for which the “apparent Kd” value turned out to be 27.7 nM under setting [1] and 49.6 nM under setting [2].

As to “AUGGGUUAAGGAGGAUAUAGAGGGAGGAGUAGACAUGAGGAUCACCCAUGUAUUUAAUUAGUUUACUAGAAGGCUUGUGAUUGU”, the “apparent Kd” value under setting [3] was 56 nM and the “apparent Kd” value under setting [4] came out at 75.7 nM.

As for “UUUAUGUAAGGAUAUGCGGGCGGGCGCGUUUGUGUUUGUUUGUAGAAGGUACAUGAGGAUCACCCAUGUAGUGG”, the “apparent Kd” value under setting [1] worked out at 133 nM and the “apparent Kd” value under setting [2] is 169 nM.

On to “CGUAACUACAUAGGAUAUUGAUACAUGAGGAUCACCCAUGUUAUAGGGAUUAGUAUAAUAUUAAGCAAGAAGGAUGAAGUUACG”, for which the “apparent Kd” value under setting [3] came to 23.4 nM and the “apparent Kd” value under setting [4] was 14.8 nM.

On to “GUCAGCUCGUGAGGAUAUACAACACUUCUUCGGCAGUGUAUUAAGAUCACAUGAGGAUCACCCAUGUAGAAGGCACGAGCUGAU”, for which the “apparent Kd” value came out at 14.1 nM under setting [1] and 231 nM under setting [2].

For the sequence “UAUAACCGAGGAUAUACAUGAGGAUCACCCAUGUAAUGUAGUAUAAUGUAUGUAAAAUGUAGAAGGUGGGAUGU”, the “apparent Kd” value is 54.4 nM under setting [1] and 47 nM under setting [2].

As to “GGUGCGUAUGUGAGGAUAUGCUGGUCCUUGGAUCGGCAGAAGGCACAUGAGGAUCACCCAUGUGGUGUCGUACU”, the “apparent Kd” value under setting [1] was found to be 300 nM and the “apparent Kd” value under setting [2] was determined as 25.5 nM.

As to “UUGGCGACGUAGAAGGGUGACAUGAGGAUCACCCAUGUGCCGAUAUUUCUCGAAAUAUGUCGGCCACAGGAUAUACGUGCCAUC”, the “apparent Kd” value by setting is: under setting [3], 38.2 nM; under setting [4], 91.8 nM.
